We go through six molecules from ChEMBL document CHEMBL1135552, “Synthesis and biological activities of cyclic lanthionine enkephalin analogues: delta-opioid receptor selective ligands” (J Med Chem, 2002).

The species entered for test [1] is Rattus norvegicus. Description: Dosage necessary to produce half maximal effect; Range is in between (10-24). Type of test: functional.
In test [2] the target is Mu-type opioid receptor (Cavia porcellus, UniProt P97266). Description: Ability to inhibit electrically evoked contractions of isolated muscle preparations of guinea pig ileum (GPI, mu receptor). Type of test: functional, tissue-based. The procedure, abridged: (§1)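 Electrically evoked contractions of isolated guinea pig ileum (GPI) or mouse vas deferens (MVD) preparations. A log dose-response curve for [Leu5]-enkephalin was run as standard on each ileum and vas preparation. IC50 values were normalised to that standard.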
Sequence of Mu-type opioid receptor (Cavia porcellus, UniProt P97266) (P97266 whole entry): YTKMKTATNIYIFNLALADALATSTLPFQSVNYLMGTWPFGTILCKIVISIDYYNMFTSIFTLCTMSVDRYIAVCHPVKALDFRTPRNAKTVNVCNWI

Test [3] deals with T1, Delta-type opioid receptor (Homo sapiens, UniProt P41143). Nature of the test: Inhibition of binding of [3H]diprenorphine to cloned human Opioid receptor delta 1 expressed in CHO cell membrane;Range is between (1.7-2.3). Type of test: cell-based.
T1 sequence (P41143 whole entry): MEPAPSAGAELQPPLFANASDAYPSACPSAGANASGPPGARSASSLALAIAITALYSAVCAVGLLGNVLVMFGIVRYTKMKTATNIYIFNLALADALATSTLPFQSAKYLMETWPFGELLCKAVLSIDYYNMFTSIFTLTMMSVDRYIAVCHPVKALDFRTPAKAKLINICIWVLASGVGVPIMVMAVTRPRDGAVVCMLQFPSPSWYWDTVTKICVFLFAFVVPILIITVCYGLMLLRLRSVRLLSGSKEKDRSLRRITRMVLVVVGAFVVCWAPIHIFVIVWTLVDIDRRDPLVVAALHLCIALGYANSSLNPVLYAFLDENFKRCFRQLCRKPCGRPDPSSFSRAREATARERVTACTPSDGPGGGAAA
Test [4] has as its target T2, Kappa-type opioid receptor (Homo sapiens, UniProt P41145). Nature of the test: Inhibition of binding of [3H]diprenorphine to cloned human Opioid receptor kappa 1 expressed in CHO cell membrane;Range is in between (1400-1900). The format is cell-based. The procedure, abridged: (§2)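 Membranes from CHO cells expressing cloned human µ, δ or κ receptors in Tris-HCl pH 7.8 buffer with EGTA, MgCl2 and protease inhibitors. 50-100 µg protein with 0.4 nM (final) [3H]-diprenorphine, 60 min, room temperature. Filtered on PEI/BSA-treated GF/B filters, counted by scintillation. Nonspecific binding with 10 µM naloxone. Four-parameter one-site fit; Ki by Cheng-Prusoff.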

Test [5] concerns the target T3, Mu-type opioid receptor (Homo sapiens, UniProt P35372). Nature of the test: Inhibition of binding of [3H]diprenorphine to cloned human Opioid receptor mu 1 expressed in CHO cell membrane;Range is in between (1.8-2.2). The format is cell-based.
The target in test [6] is T4, Delta-type opioid receptor (Mus musculus, UniProt P32300). Description: Ability to inhibit electrically evoked contractions of isolated muscle preparations of mouse vas deferens (MVD, delta receptor). Type of test: functional. The procedure, abridged:
as §1

The species entered for test [7] is Rattus norvegicus. Nature of the test: Dosage necessary to produce half maximal effect; Range is in between (0.0010-0.0024). Type of test: functional.
The species entered for test [8] is Rattus norvegicus. Nature of the test: Dosage necessary to produce half maximal effect; Range is in between (98-163). The format is functional.
Test [9] addresses T1, Delta-type opioid receptor. Description: Inhibition of binding of [3H]diprenorphine to cloned human Opioid receptor delta 1 expressed in CHO cell membrane;Range is in between (0.62-0.65). The format is cell-based.
Test [10] concerns the target T3, Mu-type opioid receptor. Nature of the test: Inhibition of binding of [3H]diprenorphine to cloned human Opioid receptor mu 1 expressed in CHO cell membrane;Range is in between (1.3-3.7). The format is cell-based.
Test [11] deals with T2, Kappa-type opioid receptor. Description: Inhibition of binding of [3H]diprenorphine to cloned human Opioid receptor kappa 1 expressed in CHO cell membrane; range is in between (4700-8500). Type of test: cell-based. The gist of the method: as §2
The species entered for test [12] is Rattus norvegicus. Nature of the test: Dosage necessary to produce half maximal effect; Range is in between (0.0010-0.0034). The format is functional.
The species named for test [13] is Rattus norvegicus. Description: Dosage necessary to produce half maximal effect; Range is in between (0.017-0.41). Type of test: functional.
Test [14] concerns the target T3, Mu-type opioid receptor. Description: Inhibition of binding of [3H]diprenorphine to cloned human Opioid receptor mu 1 expressed in CHO cell membrane;Range is in between (580-680). Type of test: cell-based. The procedure, abridged: as §2
Test [15] concerns the target T1, Delta-type opioid receptor. Description: Inhibition of binding of [3H]diprenorphine to cloned human Opioid receptor delta 1 expressed in CHO cell membrane;Range is between (0.35-2.5). Type of test: cell-based. The procedure, abridged:
as §2

Test [16] addresses T2, Kappa-type opioid receptor. Nature of the test: Inhibition of binding of [3H]diprenorphine to cloned human Opioid receptor kappa 1 expressed in CHO cell membrane. The format is cell-based.
In test [17] the target is T4, Delta-type opioid receptor. Description: Ability to inhibit electrically evoked contractions of isolated muscle preparations of mouse vas deference (MVD, delta receptor). The format is functional. The procedure, abridged: as §1
For test [18], the target named is T1, Delta-type opioid receptor. Nature of the test: Inhibition of binding of [3H]diprenorphine to cloned human Opioid receptor delta 1 expressed in CHO cell membrane;Range is between (0.66-0.95). Type of test: cell-based. The gist of the method:
as §2

For test [19], the species on record is Rattus norvegicus. Description: Dosage necessary to produce half maximal effect; Range is in between (0.04-0.33). Type of test: functional.
In test [20] the target is T3, Mu-type opioid receptor. Description: Inhibition of binding of [3H]diprenorphine to cloned human Opioid receptor mu 1 expressed in CHO cell membrane;Range is in between (110-150). Type of test: cell-based. The procedure, abridged: as §2

T4 sequence (P32300 whole entry): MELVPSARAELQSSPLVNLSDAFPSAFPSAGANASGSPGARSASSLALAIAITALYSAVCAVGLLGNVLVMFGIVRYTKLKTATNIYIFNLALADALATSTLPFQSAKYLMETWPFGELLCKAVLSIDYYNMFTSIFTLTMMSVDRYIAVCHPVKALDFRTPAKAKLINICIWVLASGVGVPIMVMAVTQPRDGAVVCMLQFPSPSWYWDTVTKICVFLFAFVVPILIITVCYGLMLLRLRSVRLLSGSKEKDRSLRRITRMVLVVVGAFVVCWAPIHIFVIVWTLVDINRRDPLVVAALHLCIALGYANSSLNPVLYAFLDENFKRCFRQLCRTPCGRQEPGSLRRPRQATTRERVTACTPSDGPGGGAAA
T3 sequence (P35372 whole entry): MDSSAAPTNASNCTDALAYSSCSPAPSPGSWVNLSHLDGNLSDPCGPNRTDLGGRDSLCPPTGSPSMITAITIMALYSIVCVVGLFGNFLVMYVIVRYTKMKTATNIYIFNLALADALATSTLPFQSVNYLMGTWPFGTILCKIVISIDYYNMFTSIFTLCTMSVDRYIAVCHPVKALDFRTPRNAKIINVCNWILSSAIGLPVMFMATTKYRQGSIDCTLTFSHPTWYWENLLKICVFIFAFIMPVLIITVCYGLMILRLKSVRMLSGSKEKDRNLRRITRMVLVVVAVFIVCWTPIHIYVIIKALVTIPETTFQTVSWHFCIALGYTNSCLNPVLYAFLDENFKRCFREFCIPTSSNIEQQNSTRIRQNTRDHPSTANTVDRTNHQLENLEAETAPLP
T2 sequence (P41145 whole entry): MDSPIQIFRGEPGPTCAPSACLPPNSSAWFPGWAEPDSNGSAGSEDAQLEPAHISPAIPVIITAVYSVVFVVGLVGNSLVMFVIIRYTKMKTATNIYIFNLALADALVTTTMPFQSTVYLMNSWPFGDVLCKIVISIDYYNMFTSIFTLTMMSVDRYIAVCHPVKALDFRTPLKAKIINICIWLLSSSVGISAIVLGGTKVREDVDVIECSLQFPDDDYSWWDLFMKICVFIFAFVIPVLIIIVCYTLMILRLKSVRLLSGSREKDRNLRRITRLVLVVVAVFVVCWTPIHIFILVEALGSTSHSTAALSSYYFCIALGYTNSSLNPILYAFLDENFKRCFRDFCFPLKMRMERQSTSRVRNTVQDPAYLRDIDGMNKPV

With `CN1CC[C@]23c4c5ccc(O)c4O[C@H]2[C@@H](O)C=C[C@H]3[C@H]1C5` [MORPHINE], the ED50 in the test listed under Rattus norvegicus [1] stood at 15 nM.
For the molecule `N[C@@H](Cc1ccc(O)cc1)C(=O)N[C@@H]1CSC[C@H](C(=O)O)NC(=O)[C@H](Cc2ccccc2)NC(=O)CNC1=O`, the IC50 on Mu-type opioid receptor [2] turned out to be 0.56 nM; in [6], 1.58 nM. Further, the figures for the Ki (in test [3]; in [4]; on Mu-type opioid receptor [5]) were 2 nM, 1600 nM and 2 nM, respectively. In addition, the ED50 in the test listed under Rattus norvegicus [7] came out at 0.0015 nM.
In the test listed under Rattus norvegicus [8], `CC1(C)SSC(C)(C)[C@@H](NC(=O)[C@@H](N)Cc2ccc(O)cc2)C(=O)NCC(=O)N[C@@H](Cc2ccccc2)C(=O)N[C@H]1C(=O)O` yielded an ED50 of 130 nM.
As to `N[C@@H](Cc1ccc(O)cc1)C(=O)N[C@@H]1CSC[C@@H](C(=O)O)NC(=O)[C@H](Cc2ccccc2)NC(=O)CNC1=O`, the Ki in test [9] came to 0.63 nM; on Mu-type opioid receptor [10] it was 2.3 nM; in [11], 6400 nM. Also, the IC50 at Mu-type opioid receptor [2] was determined as 1.06 nM; in [6], 0.35 nM. Besides, the ED50 in the test listed under Rattus norvegicus [12] stood at 0.0018 nM.
On to `CC1(C)SC[C@H](C(=O)O)NC(=O)[C@H](Cc2ccccc2)NC(=O)CNC(=O)[C@@H]1NC(=O)[C@@H](N)Cc1ccc(O)cc1`, for which the ED50 in the test listed under Rattus norvegicus [13] is 0.26 nM. The values for the Ki (on Mu-type opioid receptor [14]; in test [15]; in test [16]) were 630 nM, 0.93 nM and above 10000 nM, respectively. The IC50 against Mu-type opioid receptor [2] amounted to 730 nM; in [17], 2.33 nM.
Take `CC1(C)SC[C@@H](C(=O)O)NC(=O)[C@H](Cc2ccccc2)NC(=O)CNC(=O)[C@@H]1NC(=O)[C@@H](N)Cc1ccc(O)cc1`: the Ki in test [18] was 0.79 nM; in test [16], above 1000 nM; on Mu-type opioid receptor [20] it was 130 nM. Also, the ED50 in the test filed under Rattus norvegicus [19] came to 0.12 nM. Further, the IC50 worked out at 82 nM against Mu-type opioid receptor [2] and 0.26 nM in [17].
